{"data": "Experimental data gathered from unrelated publications", "CYP51": "Sterol 14-alpha demethylase (CYP51, Trypanosoma cruzi, UniProt Q7Z1V1)", "MTNR1A": "Melatonin receptor type 1A (MTNR1A, Homo sapiens, UniProt P48039)", "F2 trypsin-like site": "Prothrombin, trypsin-like site (F2, Bos taurus, UniProt P00735)", "AURKA": "Aurora kinase A (AURKA, Homo sapiens, UniProt O14965)", "Tmem97": "Sigma intracellular receptor 2 (Tmem97, Rattus norvegicus, UniProt Q5U3Y7)", "FLT3": "Receptor-type tyrosine-protein kinase FLT3 (FLT3, Homo sapiens, UniProt P36888)", "HTR2C": "5-hydroxytryptamine receptor 2C (HTR2C, Homo sapiens, UniProt P28335)", "note": "Each line is one published result; the experiments were not run side by side. pEC50, pIC50, pKd, pKi: −log10 of the molar value."}
{"SMILES": "CC(C)c1ccc(NC(=O)O[C@@H](Cn2ccnc2)c2ccc(F)cc2)cc1", "target": "CYP51", "test": "binding", "endpoint": "pKd", "value": 7.08}
{"SMILES": "O=C(NCCc1cccc2ccccc12)C1CCC1", "target": "MTNR1A", "test": "cAMP, agonist, TR-FRET", "endpoint": "pEC50", "value": 5.78}
{"SMILES": "CC(C)(C)[C@H](NC(=O)[C@H](CCCNC(=N)N)NC(=O)Cc1ccc(CN)cc1)C(=O)N[C@@H](CCONC(=N)N)C(=O)NCc1ccc(C(=N)N)cc1", "target": "F2 trypsin-like site", "test": "enzyme activity, inhibitor", "conditions": "pH 8", "endpoint": "pKi", "value": 4.89}
{"SMILES": "Cc1cnc(-c2ccc(-c3ccc(NC(=O)Nc4c(F)cc(F)cc4F)cc3F)c3c2C(=O)NC3)[nH]1", "target": "AURKA", "test": "binding, competition with immobilised ligand", "endpoint": "pKd", "value": 8.54}
{"SMILES": "O=C(NCCN1CCCCC1)c1ccc(OCCF)c(Br)c1", "target": "Tmem97", "test": "ligand displacement, radioligand", "conditions": "cell membranes", "endpoint": "pKi", "value": 7.37}
{"SMILES": "COc1ccc2ncn(CCNC(C)=O)c2c1", "target": "MTNR1A", "test": "GTPγS binding, agonist, radiometric", "conditions": "cell membranes", "endpoint": "pEC50", "value": 5.66}
{"SMILES": "COc1cc2c(cc1OC)CN(CCCCn1ccc3c(OC)cccc31)C2", "target": "Tmem97", "test": "ligand displacement, radioligand", "conditions": "cell membranes", "endpoint": "pKi", "value": 8.20}
{"SMILES": "O=C(O[C@@H](Cn1ccnc1)c1ccccc1)c1ccc(-c2ccccc2)cc1", "target": "CYP51", "test": "binding", "endpoint": "pKd", "value": 7.06}
{"SMILES": "CCc1nnc(SCc2cc(C(=O)OC)cs2)[nH]1", "target": "MTNR1A", "test": "cAMP, agonist, luciferase", "endpoint": "pEC50", "value": 7.75}
{"SMILES": "CC(C)(C)Nc1ccnc(Nc2cccc(-c3cccnc3)c2)n1", "target": "FLT3", "test": "enzyme activity, inhibitor", "endpoint": "pIC50", "value": 7.89}
{"SMILES": "CC(C)(C)[C@H](NC(=O)[C@H](CCCNC(=N)N)NC(=O)Cc1ccc(CNC(=N)N)cc1)C(=O)N[C@@H](CCCNC(=N)N)C(=O)NCc1ccc(C(=N)N)cc1", "target": "F2 trypsin-like site", "test": "enzyme activity, inhibitor", "conditions": "pH 8", "endpoint": "pKi", "value": 4.70}
{"SMILES": "c1cc(Nc2nccc(NC3CCCCC3)n2)cc(-c2cc[nH]n2)c1", "target": "FLT3", "test": "enzyme activity, inhibitor", "endpoint": "pIC50", "value": 7.02}
{"SMILES": "COc1ccc2[nH]cc(CCNC(C)=O)c2c1I", "target": "MTNR1A", "test": "β-arrestin recruitment, agonist", "endpoint": "pEC50", "value": 7.28}
{"SMILES": "Fc1ccc(CNc2cccc(-c3nnc[nH]3)c2)c(F)c1", "target": "MTNR1A", "test": "cAMP, agonist, luciferase", "endpoint": "pEC50", "value": 6.61}
{"SMILES": "COCC(CNC(C)=O)c1cccc2ccc(OC)cc12 (stereo not shown)", "target": "MTNR1A", "test": "β-arrestin recruitment, agonist", "endpoint": "pEC50", "value": 8.51}
{"SMILES": "c1cncc(C2CCCC(Nc3nccc(NC4CCCCC4)n3)C2)c1 (stereo not shown)", "target": "FLT3", "test": "enzyme activity, inhibitor", "endpoint": "pIC50", "value": "< 4.64"}
{"SMILES": "NC(=S)N/N=C1\\C(=O)Nc2ccccc21", "target": "Tmem97", "test": "ligand displacement, radioligand", "conditions": "cell membranes", "endpoint": "pKi", "value": "< 5.00"}
{"SMILES": "c1ccc(-c2ccc(Nc3nccc(NC4CCCCC4)n3)cc2)nc1", "target": "FLT3", "test": "enzyme activity, inhibitor", "endpoint": "pIC50", "value": 5.73}
{"SMILES": "C[C@@H]1Cc2ccccc2N1C(=O)NCCCCN(C)[C@@H]1Cc2cccc3[nH]c(=O)n(c23)C1", "target": "HTR2C", "test": "ligand displacement, radioligand", "endpoint": "pKi", "value": "< 5.00"}
{"SMILES": "O=C(Nc1ccc(Sc2ccc([N+](=O)[O-])cc2)cc1)O[C@@H](Cn1ccnc1)c1ccc(Cl)cc1", "target": "CYP51", "test": "binding", "endpoint": "pKd", "value": 6.15}
{"SMILES": "COc1cccc2c1CCN(C(=O)c1c[nH]nc1-c1ccc(Cl)s1)C2", "target": "MTNR1A", "test": "cAMP, agonist, luciferase", "endpoint": "pEC50", "value": 7.12}
{"SMILES": "Cc1cc(Nc2cc3ncccc3c(N[C@@H]3C[C@H]4CC[C@@H](C3)N4CCC#N)n2)n[nH]1", "target": "AURKA", "test": "binding, competition with immobilised ligand", "endpoint": "pKd", "value": 7.18}
{"SMILES": "COc1ccc2c(c1)N(Cc1cc(=O)c(OC)co1)CCO2", "target": "MTNR1A", "test": "cAMP, agonist, luciferase", "endpoint": "pEC50", "value": 9.25}
{"SMILES": "CC(C)c1nc2cc(OCCCCN3CCN(c4cccc5c4OCCO5)CC3)ccc2s1", "target": "HTR2C", "test": "cell-free assay, radioligand", "endpoint": "pKi", "value": 7.04}
{"SMILES": "COc1cccc(-c2cccc(Nc3nccc(NC(C)C)n3)c2)c1", "target": "FLT3", "test": "enzyme activity, inhibitor", "endpoint": "pIC50", "value": 5.16}
{"SMILES": "COC(=O)c1nccc(N(C)CC2CCCCC2O)n1 (stereo not shown)", "target": "MTNR1A", "test": "cAMP, agonist, luciferase", "endpoint": "pEC50", "value": 5.73}
{"SMILES": "COc1cc2c(CCNC(C)=O)c(I)[nH]c2cc1[N+](=O)[O-]", "target": "MTNR1A", "test": "GTPγS binding, agonist, radiometric", "conditions": "cell membranes", "endpoint": "pEC50", "value": 7.68}
{"SMILES": "CCCN1CCN(c2ccc(-c3cncc(Cl)c3N3CCC4(CCNC4=O)CC3)cc2)CC1", "target": "Myotonin-protein kinase (DMPK, Homo sapiens, UniProt Q09013)", "test": "cell-free assay", "conditions": "lysate", "endpoint": "pKd", "value": 4.73}
{"SMILES": "Clc1ccc(CNc2cccc(-c3nnc[nH]3)c2)cc1Cl", "target": "MTNR1A", "test": "cAMP, agonist, luciferase", "endpoint": "pEC50", "value": 6.64}
{"SMILES": "O=C(NCCN1CCCCC1)c1cc(Br)ccc1O", "target": "Tmem97", "test": "ligand displacement, radioligand", "conditions": "cell membranes", "endpoint": "pKi", "value": "< 5.00"}
{"SMILES": "COc1ccc2c(ccn2CCCCN2Cc3cc(OC)c(OC)cc3C2)c1", "target": "Tmem97", "test": "ligand displacement, radioligand", "conditions": "cell membranes", "endpoint": "pKi", "value": 8.05}
{"SMILES": "COC(=O)c1cc(Cn2ccc(C(C)=O)n2)c(C)s1", "target": "MTNR1A", "test": "cAMP, agonist, luciferase", "endpoint": "pEC50", "value": 7.13}
{"SMILES": "c1cncc(-c2cccc(Nc3nccc(NC4CCCC4)n3)c2)c1", "target": "FLT3", "test": "enzyme activity, inhibitor", "endpoint": "pIC50", "value": 7.89}
{"SMILES": "COc1cc2c(CCNC(C)=O)c[nH]c2cc1I", "target": "MTNR1A", "test": "cAMP, agonist, TR-FRET", "endpoint": "pEC50", "value": 8.18}
{"SMILES": "CC(C)Nc1ccnc(Nc2cccc(C(C)(C)C)c2)n1", "target": "FLT3", "test": "enzyme activity, inhibitor", "endpoint": "pIC50", "value": 4.76}
{"SMILES": "CCOC(=O)c1nc(N(C)CCc2cnccn2)ccc1Br", "target": "MTNR1A", "test": "cAMP, agonist, luciferase", "endpoint": "pEC50", "value": 7.53}
{"SMILES": "CCC(=O)NC1Cc2ccccc2C(c2ccccc2)C1 (stereo not shown)", "target": "MTNR1A", "test": "β-arrestin recruitment, agonist", "endpoint": "pEC50", "value": 6.12}
{"SMILES": "Fc1ccc(Nc2nccc(NC3CCCCC3)n2)cc1", "target": "FLT3", "test": "enzyme activity, inhibitor", "endpoint": "pIC50", "value": 5.48}
{"SMILES": "O=C(NCCCn1ccnc1)O[C@H](Cn1ccnc1)c1ccc(F)cc1", "target": "CYP51", "test": "binding", "endpoint": "pKd", "value": 6.22}
{"SMILES": "Cc1cc2nc3c(=O)[nH]c(=O)nc-3n(C[C@H](O)[C@H](O)[C@H](O)COP(=O)(O)OP(=O)(O)OC[C@H]3O[C@@H](n4cnc5c(N)ncnc54)[C@H](O)[C@@H]3O)c2cc1C", "target": "BMP-2-inducible protein kinase (BMP2K, Homo sapiens, UniProt Q9NSY1)", "test": "binding", "conditions": "lysate", "endpoint": "pKd", "value": 7.51}
{"SMILES": "COc1ccc(-c2nsc(NC(=O)[C@@H]3C[C@H]3C)c2C)cc1", "target": "Metabotropic glutamate receptor 1 (Grm1, Rattus norvegicus, UniProt P23385)", "test": "ligand displacement, radioligand", "endpoint": "pKi", "value": 9.22}
{"SMILES": "Cc1ccc(C(=O)Nc2ccc(Oc3cc4cnn(C)c4cc3-c3cn[nH]c3)c(F)c2)c(=O)n1-c1ccc(F)cc1", "target": "FLT3", "test": "enzyme activity, inhibitor, radiometric", "endpoint": "pIC50", "value": 7.51}
{"SMILES": "CC(C)(C)[C@H](NC(=O)[C@H](CCONC(=N)N)NC(=O)Cc1ccc(CNC(=N)N)cc1)C(=O)N[C@@H](CCCCN)C(=O)NCc1ccc(C(=N)N)cc1", "target": "F2 trypsin-like site", "test": "enzyme activity, inhibitor", "conditions": "pH 8", "endpoint": "pKi", "value": 4.21}
